Legend:
MCF7 [1] = test: Antiproliferative activity against human MCF7 cells by MTT assay; assay type: functional, cell-based
Outline: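 MCF-7 cells grown in Eagle's MEM with 10% FBS, 2 mM L-glutamine, penicillin/streptomycin and 1% non-essential amino acids. Seeded at 2.5×10^4 cells/mL, left 24 h at 37°C, then treated 72 h across 1 nM–100 μM from ethanol stocks (vehicle 1% v/v). MTT at 1 mg/mL final for 2 h in darkness, DMSO solubilisation, absorbance read. IC50 is the mean of at least three experiments in triplicate.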

OVCAR-8 = test: Antiproliferative activity against human OVCAR8 cells; assay type: functional; conditions: read-out: LC50 (the source's name)
MDA-MB-435 = test: Antiproliferative activity against human MDA-MB-435 cells; assay type: functional; conditions: read-out: LC50 (the source's name)
UACC-257 = test: Antiproliferative activity against human UACC257 cells; assay type: functional; conditions: read-out: LC50 (the source's name)
SK-MEL-5 = test: Antiproliferative activity against human SK-MEL-5 cells; assay type: functional; conditions: read-out: LC50 (the source's name)
CAKI-1 = test: Antiproliferative activity against human Caki1 cells; assay type: functional; conditions: read-out: LC50 (the source's name)
SF-295 = test: Antiproliferative activity against human SF295 cells; assay type: functional; conditions: read-out: LC50 (the source's name)
HCT-116 = test: Antiproliferative activity against human HCT116 cells; assay type: functional; conditions: read-out: LC50 (the source's name)
IGROV-1 = test: Antiproliferative activity against human IGROV1 cells; assay type: functional; conditions: read-out: LC50 (the source's name)
A498 = test: Antiproliferative activity against human A498 cells; assay type: functional; conditions: read-out: LC50 (the source's name)
RXF 393 = test: Antiproliferative activity against human RXF393 cells; assay type: functional; conditions: read-out: LC50 (the source's name)
EKVX = test: Antiproliferative activity against human EKVX cells; assay type: functional; conditions: read-out: LC50 (the source's name)
SF-268 = test: Antiproliferative activity against human SF268 cells; assay type: functional; conditions: read-out: LC50 (the source's name)
SK-OV-3 = test: Antiproliferative activity against human SKOV3 cells; assay type: functional; conditions: read-out: LC50 (the source's name)
UACC-62 = test: Antiproliferative activity against human UACC62 cells; assay type: functional; conditions: read-out: LC50 (the source's name)
[2] = Antiproliferative activity against human […] cells; assay type: functional; conditions: read-out: LC50 (the source's name)
LOX IMVI = test: Antiproliferative activity against human LOXIMVI cells; assay type: functional; conditions: read-out: LC50 (the source's name)
HCT-15 = test: Antiproliferative activity against human HCT15 cells; assay type: functional; conditions: read-out: LC50 (the source's name)
SK-MEL-2 = test: Antiproliferative activity against human SK-MEL-2 cells; assay type: functional; conditions: read-out: LC50 (the source's name)
MOLT-4 = test: Antiproliferative activity against human MOLT4 cells; assay type: functional; conditions: read-out: LC50 (the source's name)
COLO 205 = test: Antiproliferative activity against human COLO205 cells; assay type: functional; conditions: read-out: LC50 (the source's name)
M14 = test: Antiproliferative activity against human M14 cells; assay type: functional; conditions: read-out: LC50 (the source's name)
SNB-19 = test: Antiproliferative activity against human SNB19 cells; assay type: functional; conditions: read-out: LC50 (the source's name)
HL-60(TB) = test: Antiproliferative activity against human HL-60(TB) cells; assay type: functional; conditions: read-out: LC50 (the source's name)
DU-145 = test: Antiproliferative activity against human DU145 cells; assay type: functional; conditions: read-out: LC50 (the source's name)
786-0 = test: Antiproliferative activity against human 786-0 cells; assay type: functional; conditions: read-out: LC50 (the source's name)
K562 = test: Antiproliferative activity against human K562 cells; assay type: functional; conditions: read-out: LC50 (the source's name)
TK-10 = test: Antiproliferative activity against human TK10 cells; assay type: functional; conditions: read-out: LC50 (the source's name)
BT-549 = test: Antiproliferative activity against human BT549 cells; assay type: functional; conditions: read-out: LC50 (the source's name)
HOP-62 = test: Antiproliferative activity against human HOP62 cells; assay type: functional; conditions: read-out: LC50 (the source's name)
SF-539 = test: Antiproliferative activity against human SF539 cells; assay type: functional; conditions: read-out: LC50 (the source's name)
U-251 = test: Antiproliferative activity against human U251 cells; assay type: functional; conditions: read-out: LC50 (the source's name)
MDA-MB-231 [3] = test: Antiproliferative activity against human MDA-MB-231 cells; assay type: functional; conditions: read-out: LC50 (the source's name)
NCI-H460 = test: Antiproliferative activity against human NCI-H460 cells; assay type: functional; conditions: read-out: LC50 (the source's name)
NCI-H522 = test: Antiproliferative activity against human NCI-H522 cells; assay type: functional; conditions: read-out: LC50 (the source's name)
NCI/ADR-RES = test: Antiproliferative activity against human NCI/ADR-RES cells; assay type: functional; conditions: read-out: LC50 (the source's name)
MCF7 [4] = test: Antiproliferative activity against human MCF7 cells; assay type: functional; conditions: read-out: LC50 (the source's name)
CCRF-CEM = test: Antiproliferative activity against human CCRF-CEM cells; assay type: functional; conditions: read-out: LC50 (the source's name)
ACHN = test: Antiproliferative activity against human ACHN cells; assay type: functional; conditions: read-out: LC50 (the source's name)
SNB-75 = test: Antiproliferative activity against human SNB75 cells; assay type: functional; conditions: read-out: LC50 (the source's name)
HOP-92 = test: Antiproliferative activity against human HOP92 cells; assay type: functional; conditions: read-out: LC50 (the source's name)
NCI-H226 = test: Antiproliferative activity against human NCI-H226 cells; assay type: functional; conditions: read-out: LC50 (the source's name)
SK-MEL-28 = test: Antiproliferative activity against human SK-MEL-28 cells; assay type: functional; conditions: read-out: LC50 (the source's name)
SN12C = test: Antiproliferative activity against human SN12C cells; assay type: functional; conditions: read-out: LC50 (the source's name)
PC-3 = test: Antiproliferative activity against human PC3 cells; assay type: functional; conditions: read-out: LC50 (the source's name)
MDA-MB-468 = test: Antiproliferative activity against human MDA-MB-468 cells; assay type: functional; conditions: read-out: LC50 (the source's name)
MDA-MB-231 [5] = test: Antiproliferative activity against human MDA-MB-231 cells by MTT assay; assay type: functional, cell-based
Outline: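 MDA-MB-231 cells in DMEM with 10% FBS, 2 mM L-glutamine and penicillin/streptomycin were seeded at 2.5×10^4 cells/mL and held 24 h at 37°C. They then got ethanol-stock compound over 1 nM–100 μM (vehicle 1% v/v ethanol) for 72 h. MTT at 1 mg/mL final was added for 2 h in the dark, then DMSO for 20 min before absorbance. Untreated = 100% viability. IC50 is the mean ± S.E.M. of ≥3 triplicate experiments.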

NCI-H23 = test: Antiproliferative activity against human NCI-H23 cells; assay type: functional; conditions: read-out: LC50 (the source's name)
OVCAR-5 = test: Antiproliferative activity against human OVCAR5 cells; assay type: functional; conditions: read-out: LC50 (the source's name)
Malme-3M = test: Antiproliferative activity against human MALME-3M cells; assay type: functional; conditions: read-out: LC50 (the source's name)
HCC 2998 = test: Antiproliferative activity against human HCC2998 cells; assay type: functional; conditions: read-out: LC50 (the source's name)
SW-620 = test: Antiproliferative activity against human SW620 cells; assay type: functional; conditions: read-out: LC50 (the source's name)
RPMI-8226 = test: Antiproliferative activity against human RPMI8226 cells; assay type: functional; conditions: read-out: LC50 (the source's name)
OVCAR-4 = test: Antiproliferative activity against human OVCAR4 cells; assay type: functional; conditions: read-out: LC50 (the source's name)
KM12 = test: Antiproliferative activity against human KM12 cells; assay type: functional; conditions: read-out: LC50 (the source's name)
A549 = test: Antiproliferative activity against human A549 cells; assay type: functional; conditions: read-out: LC50 (the source's name)
T47D = test: Antiproliferative activity against human T47D cells; assay type: functional; conditions: read-out: LC50 (the source's name)
UO-31 = test: Antiproliferative activity against human UO31 cells; assay type: functional; conditions: read-out: LC50 (the source's name)

COc1ccc([C@H]2N(c3cc(OC)c(OC)c(OC)c3)C(=O)C2(c2ccccc2)c2ccccc2)cc1 (mixture of isomers)
IC50 (MCF7 [1]): 43.2 µM

COc1ccc([C@@H]2C(c3cccs3)C(=O)N2c2cc(OC)c(OC)c(OC)c2)cc1 (mixture of isomers)
CC50 (OVCAR-8): > 100 µM | CC50 (MDA-MB-435): > 100 µM | CC50 (UACC-257): > 100 µM | CC50 (SK-MEL-5): > 100 µM | CC50 (CAKI-1): > 100 µM | CC50 (SF-295): > 100 µM | CC50 (HCT-116): > 100 µM | CC50 (IGROV-1): > 100 µM | CC50 (A498): > 100 µM | CC50 (RXF 393): > 100 µM | CC50 (EKVX): > 100 µM | CC50 (SF-268): > 100 µM | CC50 (SK-OV-3): > 100 µM | CC50 (UACC-62): > 100 µM | CC50 [2]: > 100 µM | CC50 (LOX IMVI): > 100 µM | CC50 (HCT-15): > 100 µM | CC50 (SK-MEL-2): > 100 µM | CC50 (MOLT-4): > 100 µM | CC50 (COLO 205): > 100 µM | CC50 (M14): > 100 µM | CC50 (SNB-19): > 100 µM | CC50 (HL-60(TB)): > 100 µM | CC50 (DU-145): > 100 µM | CC50 (786-0): > 100 µM | CC50 (K562): > 100 µM | CC50 (TK-10): > 100 µM | CC50 (BT-549): > 100 µM | CC50 (HOP-62): > 100 µM | CC50 (SF-539): > 100 µM | CC50 (U-251): > 100 µM | CC50 (MDA-MB-231 [3]): > 100 µM | CC50 (NCI-H460): > 100 µM | CC50 (NCI-H522): > 100 µM | CC50 (NCI/ADR-RES): > 100 µM | CC50 (MCF7 [4]): > 100 µM | CC50 (CCRF-CEM): > 100 µM | IC50 (MCF7 [1]): 0.064 µM | CC50 (ACHN): > 100 µM | CC50 (SNB-75): > 100 µM | CC50 (HOP-92): > 100 µM | CC50 (NCI-H226): > 100 µM | CC50 (SK-MEL-28): > 100 µM | CC50 (SN12C): > 100 µM | CC50 (PC-3): > 100 µM | CC50 (MDA-MB-468): > 100 µM | IC50 (MDA-MB-231 [5]): 0.19 µM | CC50 (NCI-H23): > 100 µM | CC50 (OVCAR-5): > 100 µM | CC50 (Malme-3M): > 100 µM | CC50 (HCC 2998): > 100 µM | CC50 (SW-620): > 100 µM | CC50 (RPMI-8226): > 100 µM | CC50 (OVCAR-4): > 100 µM | CC50 (KM12): > 100 µM | CC50 (A549): > 100 µM | CC50 (T47D): > 100 µM | CC50 (UO-31): > 100 µM

COc1ccc([C@@H]2C(Cc3cccs3)C(=O)N2c2cc(OC)c(OC)c(OC)c2)cc1 (mixture of isomers)
IC50 (MCF7 [1]): 1.64 µM

COc1cc(N2C(=O)[C@H](c3cccs3)[C@H]2c2ccc3ccccc3c2)cc(OC)c1OC (mixture of isomers)
IC50 (MCF7 [1]): 0.12 µM

COc1cc(N2C(=O)[C@H](c3cccs3)[C@H]2c2cccs2)cc(OC)c1OC (mixture of isomers)
IC50 (MCF7 [1]): 0.91 µM

COc1ccc([C@@H]2C(c3cccs3)C(=O)N2c2cc(OC)c(OC)c(OC)c2)cc1[N+](=O)[O-] (mixture of isomers)
IC50 (MCF7 [1]): 0.37 µM

COc1ccc([C@@H]2C(c3cccc4ccccc34)C(=O)N2c2cc(OC)c(OC)c(OC)c2)cc1 (mixture of isomers)
IC50 (MCF7 [1]): 11.3 µM

COc1ccc([C@@H]2C(c3ccc4ccccc4c3)C(=O)N2c2cc(OC)c(OC)c(OC)c2)cc1 (mixture of isomers)
IC50 (MCF7 [1]): 2.5 µM

COc1ccc([C@@H]2C(c3ccoc3)C(=O)N2c2cc(OC)c(OC)c(OC)c2)cc1 (mixture of isomers)
IC50 (MCF7 [1]): 0.15 µM

COc1ccc([C@@H]2C(c3ccsc3)C(=O)N2c2cc(OC)c(OC)c(OC)c2)cc1 (mixture of isomers)
IC50 (MCF7 [1]): 0.06 µM

COc1ccc([C@@H]2C(c3ccc(C)s3)C(=O)N2c2cc(OC)c(OC)c(OC)c2)cc1 (mixture of isomers)
IC50 (MCF7 [1]): 0.25 µM

COc1ccc([C@@H]2C(c3cc4ccccc4s3)C(=O)N2c2cc(OC)c(OC)c(OC)c2)cc1 (mixture of isomers)
IC50 (MCF7 [1]): 0.85 µM

COc1ccc([C@@H]2[C@@H](C(O)c3ccsc3)C(=O)N2c2cc(OC)c(OC)c(OC)c2)cc1 (mixture of isomers)
IC50 (MCF7 [1]): 0.99 µM

COc1cc(N2C(=O)[C@H](c3cccs3)[C@H]2c2cccc3ccccc23)cc(OC)c1OC (racemic)
IC50 (MCF7 [1]): 0.62 µM

From ChEMBL document CHEMBL1765074, “Synthesis, evaluation and structural studies of antiproliferative tubulin-targeting azetidin-2-ones” (Bioorg Med Chem, 2011)
